ChEMBL document CHEMBL4049427, “Use of Molecular Modeling to Design Selective NTS2 Neurotensin Analogues” (J Med Chem, 2017)
Square brackets hold non-standard residues; d marks the D form. Peptide text beside a SMILES is read from it. ξ: configuration not given here. ξOrn = NCCCC(N)C(=O)O

Key:
[1] = target: T1, Neurotensin receptor type 2 (Homo sapiens, UniProt O95665); experiment: Displacement of 125I-[Tyr3]-NT from human NTS2 receptor
Summary of the method: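 Fresh membranes from 1321N1 cells stably expressing hNTS2 (DMEM, 10% FBS, G418). 50 μg membrane incubated with 255 pM 125I-[Tyr3]-NT in 50 mM Tris-HCl pH 7.5, 0.2% BSA with competitor 10^-11 to 10^-5 M, 30 min at 25 °C. Nonspecific binding defined with 10^-5 M NT[8-13]. Filtration, γ-counting. IC50 converted to Ki via Cheng−Prusoff; mean of at least three experiments.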

[2] = target: Neurotensin receptor type 1 (Homo sapiens, UniProt P30989); experiment: Displacement of 125I-[Tyr3]-NT from human NTS1 receptor expressed in CHOK1 cell membranes after 30 mins by gamma counting analysis
Chain of Neurotensin receptor type 1 (P30989 whole entry): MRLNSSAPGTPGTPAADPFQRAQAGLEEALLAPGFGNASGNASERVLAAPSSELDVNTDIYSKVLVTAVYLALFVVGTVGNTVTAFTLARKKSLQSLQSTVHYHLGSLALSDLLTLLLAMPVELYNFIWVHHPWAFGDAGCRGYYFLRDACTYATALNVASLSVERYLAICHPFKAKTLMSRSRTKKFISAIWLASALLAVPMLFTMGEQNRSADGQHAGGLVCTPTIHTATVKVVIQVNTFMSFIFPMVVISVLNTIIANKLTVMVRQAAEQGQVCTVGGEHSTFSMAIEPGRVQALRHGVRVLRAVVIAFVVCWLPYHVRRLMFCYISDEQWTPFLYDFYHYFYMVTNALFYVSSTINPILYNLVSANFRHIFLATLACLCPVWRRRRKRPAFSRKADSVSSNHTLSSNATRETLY

[3] = Displacement of 125I-[Tyr3]-NT from HA-tagged human NTS1 R212E mutant receptor expressed in HEK293 cell membranes after 30 mins by gamma counting analysis
Summary of the method: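 Membranes from HEK293 cells transfected with human HA-tagged NTS1-R212E (10 μg DNA, PEI), prepared fresh 48 h post-transfection. 50 μg membrane incubated with 130 pM 125I-[Tyr3]-NT in 50 mM Tris-HCl pH 7.5, 0.2% BSA with competitor 10^-11 to 10^-5 M, 30 min at 25 °C. Nonspecific binding defined with 10^-5 M NT[8-13]. Filtration, γ-counting. IC50 converted to Ki via Cheng−Prusoff; at least three experiments.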

[4] = target: T1, Neurotensin receptor type 2; experiment: Displacement of 125I-[Tyr3]-NT from human NTS2 receptor expressed in human 1321N1 cell membranes after 30 mins by gamma counting analysis
Summary of the method: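 Fresh membranes from 1321N1 cells stably expressing hNTS2 (DMEM, 10% FBS, G418). Nonspecific binding defined with 10^-5 M NT[8-13]. Filtration, γ-counting. IC50 converted to Ki via Cheng−Prusoff; mean of at least three experiments.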

Homo sapiens [5] = species on record: Homo sapiens; experiment: Selectivity ratio of Ki for human NTS1 receptor expressed in CHOK1 cell membrane to Ki for human NTS2 receptor expressed in human 1321N1 cell membranes; format: cell-based
Homo sapiens [6] = species on record: Homo sapiens; experiment: Selectivity ratio of Ki for human NTS1 receptor expressed in CHOK1 cell membranes to Ki for HA-tagged human NTS1 R212E mutant receptor expressed in HEK293 cell membranes; format: cell-based
Summary of the method: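 Ki was taken on two receptors. WT: 15 μg CHO-K1 hNTS1 membrane with 45 pM 125I-[Tyr3]-NT. R212E: HEK293 cells transfected by PEI with HA-tagged hNTS1-R212E, membranes made 48 h later; 50 μg membrane with 130 pM tracer. Both ran in Tris-HCl pH7.5 with 0.2% BSA, 30 min at 25 °C, with filtration and γ-counting. IC50 was converted to Ki by Cheng–Prusoff, and the ratio taken as WT Ki over mutant Ki.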

T1 sequence (O95665 whole entry): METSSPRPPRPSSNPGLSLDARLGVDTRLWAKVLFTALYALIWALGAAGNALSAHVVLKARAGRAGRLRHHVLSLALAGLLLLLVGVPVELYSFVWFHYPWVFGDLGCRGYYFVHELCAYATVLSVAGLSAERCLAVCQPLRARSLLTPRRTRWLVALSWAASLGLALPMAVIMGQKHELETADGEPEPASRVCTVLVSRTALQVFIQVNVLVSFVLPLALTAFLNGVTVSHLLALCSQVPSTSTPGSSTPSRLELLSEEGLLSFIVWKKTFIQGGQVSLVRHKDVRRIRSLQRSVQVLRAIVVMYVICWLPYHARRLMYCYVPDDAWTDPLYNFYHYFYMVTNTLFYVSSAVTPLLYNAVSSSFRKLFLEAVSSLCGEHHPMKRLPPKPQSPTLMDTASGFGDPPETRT

## CC[C@H](C)[C@H](NC(=O)[C@H](Cc1ccc(O)cc1)NC(=O)[C@@H]1CCCN1C(=O)[C@H](CCCCN)NC(=O)[C@@H](N)CCCCN)C(=O)N[C@@H](CC(C)C)C(=O)O
[1]
  Ki: 0.95 nM

## CC[C@H](C)[C@H](NC(=O)[C@H](CCCCN)NC(=O)[C@@H]1CCCN1C(=O)[C@H](CCCCN)NC(=O)[C@@H](N)CCCCN)C(=O)N[C@@H](C[Si](C)(C)C)C(=O)O
[2]
  Ki: 663 nM
[3]
  Ki: 127 nM

## CC[C@H](C)[C@H](NC(=O)[C@H](CCCCN)NC(=O)[C@@H]1CCCN1C(=O)[C@H](CCCCN)NC(=O)[C@@H](N)CCCCN)C(=O)N[C@H](C[Si](C)(C)C)C(=O)O
[4]
  Ki: 67 nM
Homo sapiens [5]
  Ratio Ki: 9.9
Homo sapiens [6]
  Ratio Ki: 5.22

## CC[C@H](C)[C@H](NC(=O)[C@H](Cc1ccc(O)cc1)NC(=O)[C@@H]1CCCN1C(=O)[C@H](CCCNC(=N)N)NC(=O)[C@@H](N)CCCNC(=N)N)C(=O)N[C@@H](CC(C)C)C(=O)O
[3]
  Ki: 4.69 nM

## CC[C@H](C)[C@H](NC(=O)C(CCCN)NC(=O)[C@@H]1CCCN1C(=O)[C@H](CCCCN)NC(=O)[C@@H](N)CCCCN)C(=O)N[C@@H](CC(C)C)C(=O)O (stereo partly drawn) (H-KKP[ξOrn]IL-OH)
[2]
  Ki: > 10000 nM
[4]
  Ki: 619 nM

## H-KKPDIL-OH
[2]
  Ki: > 10000 nM
[4]
  Ki: 4200 nM
[3]
  Ki: > 10000 nM

## H-KKPEIL-OH
[2]
  Ki: > 10000 nM
[4]
  Ki: 1600 nM
[3]
  Ki: > 10000 nM

## H-KKPHIL-OH
[2]
  Ki: 456 nM
[4]
  Ki: 474 nM
Homo sapiens [5]
  Ratio Ki: 0.96

## H-KKPKIL-OH
[2]
  Ki: 5700 nM
[4]
  Ki: 262 nM
Homo sapiens [5]
  Ratio Ki: 21.8
[3]
  Ki: 199 nM
Homo sapiens [6]
  Ratio Ki: 28.6
